Experimental data as given in ChEMBL document CHEMBL1132342, “Novel hypotensive agents from Verbesina caracasana. 6. Synthesis and pharmacology of caracasandiamide” (1999).

Legend:
Rattus norvegicus [1] = experiment: Change in heart rate after iv administration of 2.5 ug/kg in anesthetized rats
Rattus norvegicus [2] = experiment: Maximum rate of rise of the left ventricular isovolumetric pressure was measured after iv administration of 2.5 mg/kg in anesthetized rats; ratio given for dP/dt; type: functional, Heart left ventricle
Rattus norvegicus [3] = experiment: Change in systolic blood pressure after iv administration of 2.5 mg/kg in anesthetized rats; type: functional, Artery
Rattus norvegicus [4] = experiment: Change in diastolic blood pressure after iv administration of 2.5 ug/kg in anesthetized rats
Rattus norvegicus [5] = experiment: Change in heart rate after iv administration of 1 mg/kg in anesthetized rats; type: functional
Rattus norvegicus [6] = experiment: Change in systolic blood pressure after iv administration of 1 mg/kg in anesthetized rats; type: functional, Artery
Rattus norvegicus [7] = experiment: Change in diastolic blood pressure after iv administration of 1 mg/kg in anesthetized rats; type: functional, Artery
Rattus norvegicus [8] = experiment: Maximum rate of rise of the left ventricular isovolumetric pressure was measured after iv administration of 1 mg/kg in anesthetized rats; type: functional, Heart left ventricle
Rattus norvegicus [9] = experiment: Change in diastolic blood pressure after iv administration of 25 uM/kg in anesthetized rats; type: functional, Artery
Rattus norvegicus [10] = experiment: Change in systolic blood pressure after iv administration of 25 uM/kg in anesthetized rats; type: functional, Artery
Summary of the method: (§1)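 Doses were 4.12 µM/kg (two agents), guanethidine 25, clonidine 0.108, hexamethonium 12, reserpine 8, papaverine 5 and histamine […]. Peak changes in systolic BP or HR were recorded.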

Rattus norvegicus [11] = experiment: Maximum rate of rise of the left ventricular isovolumetric pressure was measured after iv administration of 25 uM/kg in anesthetized rats; ratio given for dP/dt; type: functional, Heart left ventricle
Rattus norvegicus [12] = experiment: Change in heart rate after iv administration of 25 uM/kg in anesthetized rats; type: functional
Rattus norvegicus [13] = experiment: Change in heart rate after iv administration of 12 uM/kg in anesthetized rats; type: functional
Rattus norvegicus [14] = experiment: Change in diastolic blood pressure after iv administration of 12 uM/kg in anesthetized rats; type: functional, Artery
Rattus norvegicus [15] = experiment: Change in systolic blood pressure after iv administration of 12 uM/kg in anesthetized rats; type: functional, Artery
Summary of the method: as §1

Rattus norvegicus [16] = experiment: Maximum rate of rise of the left ventricular isovolumetric pressure was measured after iv administration of 12 uM/kg in anesthetized rats; type: functional, Heart left ventricle
Rattus norvegicus [17] = experiment: Maximum rate of rise of the left ventricular isovolumetric pressure was measured after iv administration of 0.625 mg/kg in anesthetized rats; type: functional, Heart left ventricle
Rattus norvegicus [18] = experiment: Change in diastolic blood pressure after iv administration of 0.625 mg/kg in anesthetized rats; type: functional, Artery
Rattus norvegicus [19] = experiment: Change in systolic blood pressure after iv administration of 0.625 ug/kg in anesthetized rats
Rattus norvegicus [20] = experiment: Change in heart rate after iv administration of 0.625 ug/kg in anesthetized rats
Rattus norvegicus [21] = experiment: Change in systolic blood pressure after iv administration of 5 uM/kg in anesthetized rats; type: functional, Artery
Rattus norvegicus [22] = experiment: Change in diastolic blood pressure after iv administration of 5 uM/kg in anesthetized rats; type: functional, Artery
Rattus norvegicus [23] = experiment: Change in heart rate after iv administration of 5 uM/kg in anesthetized rats; type: functional
Summary of the method: as §1

Rattus norvegicus [24] = experiment: Maximum rate of rise of the left ventricular isovolumetric pressure was measured after iv administration of 5 uM/kg in anesthetized rats; ratio given for dP/dt; type: functional, Heart left ventricle
Rattus norvegicus [25] = experiment: Maximum rate of rise of the left ventricular isovolumetric pressure was measured after iv administration of 8 uM/kg in anesthetized rats; ratio given for dP/dt; type: functional, Heart left ventricle
Rattus norvegicus [26] = experiment: Change in systolic blood pressure after iv administration of 8 uM/kg in anesthetized rats; type: functional, Artery
Rattus norvegicus [27] = experiment: Change in heart rate after iv administration of 8 uM/kg in anesthetized rats; type: functional
Summary of the method: as §1

Rattus norvegicus [28] = experiment: Change in diastolic blood pressure after iv administration of 8 uM/kg in anesthetized rats; type: functional, Artery

SMILES: CC(=O)OCC[N+](C)(C)C [ACETYLCHOLINE]
- Heart rate (Rattus norvegicus [1]): -27 beats min-1
- dP/dt (Rattus norvegicus [2]): -4451 mmHg s-1
- BP (Rattus norvegicus [3]): -25 mmHg
- BP (Rattus norvegicus [4]): -31 mmHg

SMILES: CNC[C@H](O)c1ccc(O)c(O)c1 [EPINEPHRINE]
- Heart rate (Rattus norvegicus [5]): 41 beats min-1
- BP (Rattus norvegicus [6]): 25 mmHg
- BP (Rattus norvegicus [7]): 16 mmHg
- dP/dt (Rattus norvegicus [8]): 8416 mmHg s-1

SMILES: N=C(N)NCCN1CCCCCCC1 [GUANETHIDINE]
- BP (Rattus norvegicus [9]): -22 mmHg
- BP (Rattus norvegicus [10]): -29 mmHg
- dP/dt (Rattus norvegicus [11]): -1090 mmHg s-1
- Heart rate (Rattus norvegicus [12]): -24 beats min-1

SMILES: C[N+](C)(C)CCCCCC[N+](C)(C)C.[Cl-].[Cl-] [HEXAMETHONIUM CHLORIDE]
- Heart rate (Rattus norvegicus [13]): -46 beats min-1
- BP (Rattus norvegicus [14]): -40 mmHg
- BP (Rattus norvegicus [15]): -48 mmHg
- dP/dt (Rattus norvegicus [16]): -4421 mmHg s-1

SMILES: CC(C)NCC(O)c1ccc(O)c(O)c1 (configuration not stated) [ISOPROTERENOL]
- dP/dt (Rattus norvegicus [17]): 9844 mmHg s-1
- BP (Rattus norvegicus [18]): -31 mmHg
- BP (Rattus norvegicus [19]): -20 mmHg
- Heart rate (Rattus norvegicus [20]): 46 beats min-1

SMILES: NC[C@H](O)c1ccc(O)c(O)c1 [NOREPINEPHRINE]
- Heart rate (Rattus norvegicus [5]): 28 beats min-1
- BP (Rattus norvegicus [6]): 43 mmHg
- BP (Rattus norvegicus [7]): 25 mmHg
- dP/dt (Rattus norvegicus [8]): 5564 mmHg s-1

SMILES: COc1ccc(Cc2nccc3cc(OC)c(OC)cc23)cc1OC [PAPAVERINE]
- BP (Rattus norvegicus [21]): -20 mmHg
- BP (Rattus norvegicus [22]): -15 mmHg
- Heart rate (Rattus norvegicus [23]): -18 beats min-1
- dP/dt (Rattus norvegicus [24]): -1204 mmHg s-1

SMILES: COC(=O)[C@H]1[C@H]2C[C@@H]3c4[nH]c5cc(OC)ccc5c4CCN3C[C@H]2C[C@@H](OC(=O)c2cc(OC)c(OC)c(OC)c2)[C@@H]1OC [RESERPINE]
- dP/dt (Rattus norvegicus [25]): -1438 mmHg s-1
- BP (Rattus norvegicus [26]): -35 mmHg
- Heart rate (Rattus norvegicus [27]): -51 beats min-1
- BP (Rattus norvegicus [28]): -29 mmHg
